These results are taken from ChEMBL document CHEMBL1155483, “Anthranilic acid replacements in a niacin receptor agonist” (Bioorg Med Chem Lett, 2010).

Data set [1] addresses Hydroxycarboxylic acid receptor 2 (Homo sapiens) (UniProt Q8TDS4). Briefly: Displacement of [3H]niacin from human niacin receptor expressed in CHO-KI cells at 25 uM. Format: cell-based.
For data set [2] the target is unchanged. Briefly: Displacement of [3H]niacin from human niacin receptor expressed in CHO-KI cells in presence of human serum. The format is cell-based. The gist of the method:
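Membranes from CHO-K1 cells stably expressing the niacin receptor; [3H]niacin displacement titrated with and without added human serum (serum level not stated); the serum shift is given as fold change. Values are means of two independent titrations, with calculated standard errors below 15%.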

The nature of data set [3]: Half life in mouse plasma. Format: ADME, organism-based.
Data set [4] is described as follows: Clearance in mouse plasma. Format: ADME, organism-based.
A short description of data set [5]: Volume of distribution at steady state in mouse plasma. The format is ADME, organism-based. Particulars: read-out: Vdss.
The nature of data set [6]: Cmax in mouse plasma. The format is ADME, organism-based.
Data set [7] can be described thus: Oral bioavailability in mouse plasma. Format: ADME, organism-based.
Data set [8] can be described thus: Oral bioavailability in rat plasma. Format: ADME, organism-based.
A short description of data set [9]: Half life in rat plasma. Format: ADME, organism-based.
Data set [10] can be described thus: Cmax in rat plasma. Format: ADME, organism-based.
Data set [11] in a line: Clearance in rat plasma. Format: ADME, organism-based.
Data set [12] is described as follows: Volume of distribution at steady state in rat plasma. Particulars: read-out: Vdss. The format is ADME, organism-based.

Sequence of Hydroxycarboxylic acid receptor 2 (Homo sapiens) (Q8TDS4 whole entry): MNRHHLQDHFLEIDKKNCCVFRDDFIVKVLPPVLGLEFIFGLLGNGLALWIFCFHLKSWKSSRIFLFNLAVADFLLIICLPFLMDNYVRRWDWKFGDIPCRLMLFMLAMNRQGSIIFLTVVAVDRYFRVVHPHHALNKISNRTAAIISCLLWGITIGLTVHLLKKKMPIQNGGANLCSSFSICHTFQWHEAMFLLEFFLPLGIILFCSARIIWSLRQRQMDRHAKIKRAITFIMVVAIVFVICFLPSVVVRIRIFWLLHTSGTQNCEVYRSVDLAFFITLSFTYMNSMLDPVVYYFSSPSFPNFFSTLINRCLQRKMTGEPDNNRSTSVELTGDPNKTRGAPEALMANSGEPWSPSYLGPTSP

As to `N#CC1CCC(NC(=O)CCc2ccc3cc(O)ccc3c2)=C(C(=O)O)C1` (stereo not drawn), in data set [1], the inhibition came out at 7%.
With `O=C(CCc1nc(-c2ccc(F)cn2)no1)NC1=C(C(=O)O)CC(c2cc(F)cc(F)c2)CC1` (stereo not drawn), the fold change (FC) in data set [2] worked out at 30.
In data set [3], `O=C(CCc1nc(-c2ccc(O)cn2)no1)NC1=C(C(=O)O)CCCC1` had a half-life of 1.3 h. Moreover, the clearance in data set [4] stood at 2 mL/min/kg. In addition, in [5], the Vd was determined as 0.21 L/kg. The same compound yielded a Cmax in data set [6] of 3.9 µM. In addition, in [7], the bioavailability came to 13%.
On to `O=C(CCc1ccc2cc(O)ccc2c1)NC1=C(C(=O)O)CC(c2cc(F)cc(F)c2)CC1` (stereo not drawn), for which the fold change (FC) in data set [2] was > 400.
On to `NC(Cc1nc(-c2ccc(F)cn2)no1)C(=O)NC1=C(C(=O)O)CC(c2cc(F)cc(F)c2)CC1` (stereo not drawn), for which the bioavailability in [8] came out at 44%. This compound gave a half-life in data set [9] of 4.8 h. Moreover, the peak level in data set [10] (Cmax) was 3.8 µM. The compound also returned a clearance in data set [11] of 2.3 mL/min/kg. Moreover, the fold change (FC) in data set [2] stood at 30. The Vd in [12] came to 2.4 L/kg.
`O=C(CCc1ccc(-c2ccc(O)cc2)cc1)Nc1ccccc1C(=O)O`: in data set [3], the half-life is 2.4 h. Also, in data set [4], the clearance was determined as 8.7 mL/min/kg. Further, the Vd in data set [5] was determined as 0.78 L/kg. Besides, in data set [6], the highest level (Cmax) was 4 µM. Also, the bioavailability in [7] came to 35%.
In the case of `O=C(CCc1ccc2cc(O)ccc2c1)NC1=C(C(=O)O)CC(c2cccnc2F)CC1` (stereo not drawn), in data set [2], the fold change (FC) amounted to 100.
The same measure, in the same setting: the same measure for `CCCC1CCC(NC(=O)CCc2ccc3cc(O)ccc3c2)=C(C(=O)O)C1` (stereo not drawn): > 400.
Consider `O=C(CCc1ccc2cc(O)ccc2c1)NC1=C(C(=O)O)CC(c2cccc(F)c2)CC1` (stereo not drawn), for which the fold change (FC) in data set [2] is > 400.
As for `Cn1nccc1C1CCC(NC(=O)CCc2ccc3cc(O)ccc3c2)=C(C(=O)O)C1` (stereo not drawn), the fold change (FC) in [2] worked out at 200.
`O=C(CCc1ccc(-c2ccc(O)cc2)cc1)NC1=C(C(=O)O)CC(c2cccnc2F)CC1` (stereo not drawn): the half-life in [3] is 1.8 h. In [4], the clearance worked out at 5.4 mL/min/kg. In addition, the Vd in data set [5] stood at 0.42 L/kg. Moreover, the concentration in data set [6] peaked (Cmax) at 1.2 µM. Moreover, the bioavailability in data set [7] came to 12%.
As for `O=C(CCc1ccc2cc(O)ccc2c1)NC1=C(C(=O)O)CC(c2ccc(F)nc2)CC1` (stereo not drawn), the fold change (FC) in [2] came out at 90.
`C[C@H]1CC(NC(=O)CCc2nc(-c3ccc(O)cn3)no2)=C(C(=O)O)C[C@H]1c1cccc(F)c1` showed a half-life in [3] of 3.9 h. In addition, the clearance in [4] came to 5.6 mL/min/kg. Besides, the Vd in [5] was determined as 0.76 L/kg. Further, the Cmax in data set [6] was determined as 0.3 µM. Besides, the bioavailability in data set [7] came to 2%.
Turning to `O=C(CCc1ccc2cc(O)ccc2c1)NC1=C(C(=O)O)CC(c2ccccc2F)CC1` (stereo not drawn), in data set [2], the fold change (FC) is > 400.
As to `NC(Cc1nc(-c2ccc(F)cn2)no1)C(=O)NC1=C(C(=O)O)CCCC1` (stereo not drawn), the half-life in data set [3] was 14 h. For the same compound, the clearance in data set [4] stood at 0.5 mL/min/kg. The Vd in data set [5] is 1.4 L/kg. For the same compound, the fold change (FC) in data set [2] is > 400. Further, the Cmax in [6] is 16 µM. Further, the bioavailability in [7] is 87%.
For the compound `O=C(CCc1nc(-c2ccc(F)cn2)no1)NC1=C(C(=O)O)CCCC1`, the fold change (FC) in data set [2] is > 400.
Still for that read-out and setting: the same measure for `Cn1cc(C2CCC(NC(=O)CCc3ccc4cc(O)ccc4c3)=C(C(=O)O)C2)cn1` (stereo not drawn): > 400.
